Screening data as filed in PubChem BioAssay.
Hits are enriched below; roughly 4.6% of the tested compounds scored in any of these assays.
TAAR1 antag = human TAAR1 antagonists, primary screen, Fluo-8 calcium fluorescence, CHO RD-HGA16 cells; Trace amine-associated receptor 1 (Homo sapiens), Q96RJ0; antagonist; inhibition, % at 3 µM; 360,000 compounds, 1.5% hits;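 active means inhibition above a per-plate cutoff, the mean inhibition of test compounds on that plate plus 3 SD, cut at about 49% in these data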;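 further: 0% = DMSO plus EC80 beta-PEA response and 100% = DMSO alone without agonist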
Target sequence (Q96RJ0 whole entry, looked up): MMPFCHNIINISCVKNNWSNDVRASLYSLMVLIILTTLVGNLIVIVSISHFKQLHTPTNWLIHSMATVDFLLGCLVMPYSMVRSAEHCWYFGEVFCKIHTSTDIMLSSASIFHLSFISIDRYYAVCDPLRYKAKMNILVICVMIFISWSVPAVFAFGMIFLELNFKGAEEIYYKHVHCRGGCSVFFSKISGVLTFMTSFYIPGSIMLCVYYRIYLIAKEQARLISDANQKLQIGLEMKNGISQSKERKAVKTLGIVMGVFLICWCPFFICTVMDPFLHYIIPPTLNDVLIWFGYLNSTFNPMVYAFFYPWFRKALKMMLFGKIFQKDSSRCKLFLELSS
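Test system: CHO RD-HGA16 cells bearing hTAAR1 | Reagent: β-PEA, EC80 | Compound dosing: 3 µM, single point | Schedule: Dye loading 75 min at 37 °C, then 30 min room temperature | Signal: Calcium fluorescence with Fluo-8 | Evaluation: Percent inhibition of PEA-evoked calcium signal, max/basal emission ratio | Control set: DMSO-only wells and EC80 β-PEA-stimulated wells | Repeats: Singlicate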
CHO parental Ca = ATP-evoked calcium signal inhibitors, parental CHO, primary screen, counter-screen for OX1R antagonist project, cell-based, fluorescence, Fluo-8 calcium dye; 330,000 compounds, 0.63% hits; parental CHO-K1, ATP-induced calcium, Fluo-8 fluorescence; inhibition, % at 5.6 µM;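 active means inhibition above that plate's mean sample inhibition plus 3 SD, cut at about 26% in these data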;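 further: 0% = ATP-challenged DMSO wells and 100% = DMSO wells without ATP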
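material = parental CHO cells | also added = ATP as calcium-mobilizing challenge | dosing = single point at 5.6 µM | detection = intracellular calcium via Fluo-8 no-wash fluorescent dye | read-out = % inhibition | benchmarks = low control ATP plus DMSO, high control DMSO only | repeats = one well per compound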
OX1R antag-1 = antagonists of human orexin 1 receptor (OX1R); OX1R-expressing cells, FRET antagonist read-out; inhibition, % at 6.6 µM; 330,000 compounds, 1.8% hits; Orexin/Hypocretin receptor type 1 (Homo sapiens), O43613; in the data active means inhibition mostly above about 38%, no sharp cut-off; inactive means mostly below about 40%;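 further: 0% = agonist challenge alone and 100% = reference antagonist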
OX1R antag-2 = OX1R (HCRTR1) antagonists, primary screen, fluorescence, CHO/OX1R cells, Fluo-8 calcium, orexin A. Orexin/Hypocretin receptor type 1 (Homo sapiens), O43613. Fluo-8 calcium fluorescence. 330,000 compounds, 0.43% hits. inhibition, % at 5 µM;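 active means inhibition above its plate's threshold, mean inhibition of all tested compounds on the plate plus 3 SD, cut at about 37% in these data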;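 further: 0% = orexin A challenge wells and 100% = SB-334867-A antagonist wells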
TAAR1 ag = human TAAR1 agonists, primary screen, Fluo-8 calcium fluorescence, CHO RD-HGA16 cells | Trace amine-associated receptor 1 (Homo sapiens), Q96RJ0 | vehicle wells 0%, saturating PEA agonist 100% | activation, % at 3 µM | 360,000 compounds, 0.99% hits;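 active means activation above the mean activation of all test compounds in the run plus 3 SD, cut at about 38% in these data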
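Test system: RD-HGA16 (CHO) cells co-expressing Gα16 and hTAAR1 / Benchmarks: DMSO vehicle as 0%, PEA at EC100 as 100% / Repeats: no replicates (n 1) / Measure: % activation from peak over basal fluorescence ratio, DMSO-to-PEA scaled / Timing: 17-24 h plating, Fluo-8 75 min 37 °C, 30 min RT / Technique: kinetic Fluo-8 calcium fluorescence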
GPR7 antagonist = GPR7 receptor antagonists, primary screen, cell-based, fluorescence, single concentration. GPR7-expressing cells, fluorescence antagonist assay. 290,000 compounds, 1.1% hits. inhibition, % at 4.4 µM. AID 1861, 2009. Neuropeptides B/W receptor type 1 (Homo sapiens), P48145; in the data active means inhibition above about 16%, passing the limit was not always enough;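 further: cells stimulated with the agonist NPW; 0% = agonist with vehicle and 100% = vehicle without agonist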
Target sequence (P48145 whole entry, looked up): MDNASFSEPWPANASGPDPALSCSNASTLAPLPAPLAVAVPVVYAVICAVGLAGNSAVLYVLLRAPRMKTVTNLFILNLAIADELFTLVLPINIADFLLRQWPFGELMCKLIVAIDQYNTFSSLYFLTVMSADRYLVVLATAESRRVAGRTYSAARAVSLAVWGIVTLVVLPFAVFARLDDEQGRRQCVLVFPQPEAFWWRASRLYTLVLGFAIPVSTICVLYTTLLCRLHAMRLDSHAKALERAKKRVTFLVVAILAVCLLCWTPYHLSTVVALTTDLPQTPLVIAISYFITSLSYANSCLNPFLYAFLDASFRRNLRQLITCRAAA
nonsel antag count = nonselective antagonists in TAAR1 counter-screen cells, counter-screen for hTAAR1 antagonist project, cell-based, fluorescence, calcium; inhibition, % at 3 µM; shares compounds with TAAR1 antag; 2,400 compounds, 77% hits; counterscreen cell line, antagonist mode; in the data active means inhibition above about 22%;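 further: CHO-Ga16 host cells stimulated with ATP at an EC80 level; 0% = agonist EC80 plus vehicle and 100% = vehicle without agonist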
TAAR1 ant conf = human TAAR1 antagonists, retest of hits, confirmation, cell-based, fluorescence. shares compounds with TAAR1 antag. TAAR1-expressing cells, fluorescence antagonist read-out. inhibition, % at 3 µM. 2,400 compounds, 40% hits. AID 651785, 2012; in the data active means inhibition above about 49%;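 further: CHO-Ga16 host cells challenged with agonist PEA near its EC80; 0% = agonist at EC80 plus vehicle and 100% = vehicle with no agonist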
Ga16 ag counter = calcium activation in Ga16-expressing cells, counter-screen for TAAR1 antagonist project, cell-based, fluorescence. activation, % at 3 µM. shares compounds with TAAR1 antag. 2,400 compounds, 18% hits. agonist counterscreen; in the data active means activation above about 12%;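 further: 0% = vehicle wells and 100% = saturating stimulus response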
TAAR1 ag count = TAAR1 activation by candidate antagonists – cell-based, fluorescence, counter-screen for TAAR1 antagonist project. shares compounds with TAAR1 antag. hTAAR1 cell line, agonist mode. activation, % at 3 µM. 2,400 compounds, 2% hits. AID 651955, 2012; in the data active means activation above about 37%;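 further: CHO cells stably expressing TAAR1 with calcium dye readout; 0% = DMSO vehicle and 100% = full agonist response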
The depositor's hits bear a star.

How did Cc1ccc(S(=O)(=O)N(C)CC(=O)OCC(=O)c2ccc3c(c2)NC(=O)CO3)cc1 do in these assays?
TAAR1 antag: 102*; CHO parental Ca: -10; OX1R antag-1: 9; OX1R antag-2: -19; TAAR1 ag: -1; nonsel antag count: 26*; TAAR1 ant conf: 28; Ga16 ag counter: 10; TAAR1 ag count: 4

How did O=C1NC[C@H](c2ccccc2)OC(=O)[C@@H](Cc2ccc(F)cc2)CC/C=C/C[C@@H]1CC(=O)N(CCO)Cc1ccccc1 do in these assays?
TAAR1 antag: 44; CHO parental Ca: -17; OX1R antag-1: 20; OX1R antag-2: 11; TAAR1 ag: 18

What do the screens show for `COc1ccccc1/C=C/C(=O)NC(=S)N(C)C1CCCCC1`?
TAAR1 antag: 68*; CHO parental Ca: -22; OX1R antag-1: 7; OX1R antag-2: -6; TAAR1 ag: 15; GPR7 antagonist: -2; nonsel antag count: 33*; TAAR1 ant conf: 46; Ga16 ag counter: 5; TAAR1 ag count: -1

What do the screens show for `O=C(COc1ccccc1)NC(=S)Nc1ccc2c3c(cccc13)CC2`?
TAAR1 antag: 5; CHO parental Ca: -9; OX1R antag-1: 9; OX1R antag-2: -13; TAAR1 ag: 9; GPR7 antagonist: 1

What do the screens show for `COc1ccc(-c2ccc(C(=O)Nc3cc(OC)c(OC)c(OC)c3)c3occc23)c(C)c1`?
TAAR1 antag: 61*; TAAR1 ag: 0; nonsel antag count: 30*; TAAR1 ant conf: 49*; Ga16 ag counter: 9; TAAR1 ag count: 10

What do the screens show for `O=C(Nc1nc(-c2ccc(F)c(F)c2)cs1)c1ccc(OCC2CCCO2)cc1` (centres undefined)?
TAAR1 antag: 54*; CHO parental Ca: -22; OX1R antag-1: 20; OX1R antag-2: -26; TAAR1 ag: 7; GPR7 antagonist: -10; nonsel antag count: 33*; TAAR1 ant conf: 35; Ga16 ag counter: 9; TAAR1 ag count: 4

Results for CCc1ccc(NC(=O)CCC(=O)N2CCSc3ccccc32)cc1 ?
TAAR1 antag: 59*; CHO parental Ca: 2; OX1R antag-1: 17; OX1R antag-2: -24; TAAR1 ag: 6; GPR7 antagonist: -5; nonsel antag count: 25*; TAAR1 ant conf: 40; Ga16 ag counter: 6; TAAR1 ag count: 4

Results for CCOC(=O)Cc1csc(NC(=O)c2cc(OC)cc(OC)c2)n1 ?
TAAR1 antag: -2; CHO parental Ca: -7; OX1R antag-1: 19; OX1R antag-2: -10; TAAR1 ag: 2; GPR7 antagonist: -2

How did CN(Cc1nccn1C)C(=O)c1ccc2nc(Cc3ccccc3F)oc2c1 do in these assays?
TAAR1 antag: -20; CHO parental Ca: -3; OX1R antag-1: 15; OX1R antag-2: 10; TAAR1 ag: 1; GPR7 antagonist: -6

What do the screens show for `CCOC(=O)CNC(=O)CSc1ncnc2c1cnn2-c1ccc(Cl)cc1`?
TAAR1 antag: -10; CHO parental Ca: -4; OX1R antag-1: 18; OX1R antag-2: -19; TAAR1 ag: 14; GPR7 antagonist: -2

How did Cc1cccc(NS(=O)(=O)c2ccc(C(=O)N3CCN(c4ccccc4O)CC3)cc2)c1C do in these assays?
TAAR1 antag: 83*; CHO parental Ca: 9; OX1R antag-1: 20; OX1R antag-2: 16; TAAR1 ag: 23; GPR7 antagonist: 22; nonsel antag count: 38*; TAAR1 ant conf: 46; Ga16 ag counter: 13*; TAAR1 ag count: 11

How did COc1ccc(Br)cc1CN(C)C(=O)c1ccccc1OCc1c(C)noc1C do in these assays?
TAAR1 antag: 57*; CHO parental Ca: -40; OX1R antag-1: 11; OX1R antag-2: -25; TAAR1 ag: 9; nonsel antag count: 23*; TAAR1 ant conf: 33; Ga16 ag counter: 7; TAAR1 ag count: 4

Results for O=C(CCN1C(=O)c2ccccc2C1=O)N1CCOCC1 ?
TAAR1 antag: -4; CHO parental Ca: -6; OX1R antag-1: 28; OX1R antag-2: -4; TAAR1 ag: 2; GPR7 antagonist: -6

What do the screens show for `O=C(N/C(=C\c1cccnc1)c1nc2ccccc2[nH]1)c1cccc(Br)c1`?
TAAR1 antag: 14; CHO parental Ca: 1; OX1R antag-1: 6; OX1R antag-2: -19; TAAR1 ag: 8; GPR7 antagonist: -8

What do the screens show for `CN(C)CCCN(C(=O)COc1ccccc1)c1nc2ccc(F)cc2s1`?
TAAR1 antag: 0; CHO parental Ca: -13; OX1R antag-1: 8; OX1R antag-2: -30; TAAR1 ag: 11; GPR7 antagonist: -12

What do the screens show for `Cc1ccc(NC(=O)c2cc(C(C)(C)C)nn2Cc2ccccc2)cc1`?
TAAR1 antag: 61*; CHO parental Ca: -17; OX1R antag-1: 12; OX1R antag-2: -17; TAAR1 ag: 6; GPR7 antagonist: -20; nonsel antag count: 24*; TAAR1 ant conf: 42; Ga16 ag counter: 5; TAAR1 ag count: 1
